From ChEMBL document CHEMBL1250501, “Anti-tubercular agents. Part 5: synthesis and biological evaluation of benzothiadiazine 1,1-dioxide based congeners” (Eur J Med Chem, 2010)
Converted amounts (≈) assume the structure as drawn. The source made the active and inactive calls. The rule behind the calls is not given here.

Columns and labels:
[1] = test system: Pseudomonas aeruginosa; test: Antibacterial activity against Pseudomonas aeruginosa at 25 ug/ml after 18 hrs by cup plate method; format: functional; conditions: read-out: DIZ
Procedure, shortened: (§1)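 Agar well diffusion on Mueller-Hinton agar. Inoculum was adjusted to a 0.5 McFarland standard (about […] × 10⁸ CFU/mL) and swabbed over the plate three times, rotating about 60° each time, then the rim was swabbed. Compounds in DMSO went into duplicate 6 mm wells. Plates were incubated at 37 °C for 18 h and inhibition zone diameter read to the nearest mm. DMSO negative control; streptomycin and ciprofloxacin positive controls.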

[2] = test system: Klebsiella pneumoniae; test: Antibacterial activity against Klebsiella pneumoniae at 75 ug/ml after 18 hrs by cup plate method; format: functional; conditions: read-out: DIZ; procedure, shortened: as §1
[3] = test system: Staphylococcus epidermidis; test: Antibacterial activity against Staphylococcus epidermidis at 75 ug/ml after 18 hrs by cup plate method; format: functional; conditions: read-out: DIZ; procedure, shortened: as §1
[4] = test system: Aspergillus niger; test: Antifungal activity against Aspergillus niger at 100 ug/ml after 48 hrs by cup plate method; format: functional
Procedure, shortened: (§2)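 Agar well (cup plate) diffusion on potato dextrose agar 39 g/L, with compounds dissolved in DMSO. Plates were incubated at 28 ± 2 °C for 48 h and inhibition zones measured to the nearest mm. Three replicates per treatment. Amphotericin B positive control; solvent control included.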

[5] = test system: Candida albicans; test: Antifungal activity against Candida albicans MTCC 227 at 25 ug/ml after 48 hrs by cup plate method; format: functional
Procedure, shortened: (§3)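 Agar well (cup plate) diffusion on potato dextrose agar 39 g/L. Compounds dissolved in DMSO and loaded into 6 mm wells. Incubated at 28 ± 2 °C for 48 h. Inhibition zone diameter measured to the nearest millimetre, three replicates per treatment. DMSO solvent as negative control, amphotericin B as positive control.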

[6] = test system: Staphylococcus epidermidis; test: Antibacterial activity against Staphylococcus epidermidis at 10 ug/ml after 18 hrs by cup plate method; format: functional; conditions: read-out: DIZ; procedure, shortened: as §1
[7] = test system: Staphylococcus epidermidis; test: Antibacterial activity against Staphylococcus epidermidis at 100 ug/ml after 18 hrs by cup plate method; format: functional; conditions: read-out: DIZ; procedure, shortened: as §1
[8] = test system: Pseudomonas aeruginosa; test: Antibacterial activity against Pseudomonas aeruginosa at 10 ug/ml after 18 hrs by cup plate method; format: functional; procedure, shortened: as §1
[9] = test system: Aspergillus niger; test: Antifungal activity against Aspergillus niger at 50 ug/ml after 48 hrs by cup plate method; format: functional, organism-based; procedure, shortened: as §2
[10] = test system: Candida albicans; test: Antifungal activity against Candida albicans MTCC 227 at 100 ug/ml after 48 hrs by cup plate method; format: functional; conditions: MTCC 227, 48 h, read-out: IZ; procedure, shortened: as §2
[11] = test system: Staphylococcus aureus; test: Antibacterial activity against Staphylococcus aureus at 25 ug/ml after 18 hrs by cup plate method; format: functional; conditions: read-out: DIZ; procedure, shortened: as §1
[12] = test system: Pseudomonas aeruginosa; test: Antibacterial activity against Pseudomonas aeruginosa at 50 ug/ml after 18 hrs by cup plate method; format: functional; conditions: read-out: DIZ; procedure, shortened: as §1
[13] = test system: Klebsiella pneumoniae; test: Antibacterial activity against Klebsiella pneumoniae at 25 ug/ml after 18 hrs by cup plate method; format: functional; conditions: read-out: DIZ; procedure, shortened: as §1
[14] = test system: Escherichia coli; test: Antibacterial activity against Escherichia coli at 100 ug/ml after 18 hrs by cup plate method; format: functional; conditions: read-out: DIZ; procedure, shortened: as §1
[15] = test system: Bacillus subtilis; test: Antibacterial activity against Bacillus subtilis at 100 ug/ml after 18 hrs by cup plate method; format: functional; conditions: read-out: DIZ; procedure, shortened: as §1
[16] = test system: Aspergillus sp.; test: Antifungal activity against Aspergillus sp. at 100 ug/ml after 48 hrs by cup plate method; format: functional; procedure, shortened: as §2
[17] = test system: Bacillus subtilis; test: Antibacterial activity against Bacillus subtilis at 10 ug/ml after 18 hrs by cup plate method; format: functional; conditions: read-out: DIZ; procedure, shortened: as §1
[18] = test system: Aspergillus sp.; test: Antifungal activity against Aspergillus sp. at 50 ug/ml after 48 hrs by cup plate method; format: functional; procedure, shortened: as §2
[19] = test system: Klebsiella pneumoniae; test: Antibacterial activity against Klebsiella pneumoniae at 50 ug/ml after 18 hrs by cup plate method; format: functional; conditions: read-out: DIZ; procedure, shortened: as §1
[20] = test system: Aspergillus sp.; test: Antifungal activity against Aspergillus sp. at 25 ug/ml after 48 hrs by cup plate method; format: functional; procedure, shortened: as §2
[21] = test system: Candida albicans; test: Antifungal activity against Candida albicans MTCC 227 at 75 ug/ml after 48 hrs by cup plate method; format: functional; conditions: MTCC 227, 48 h, read-out: IZ; procedure, shortened: as §3
[22] = test system: Staphylococcus aureus; test: Antibacterial activity against Staphylococcus aureus at 10 ug/ml after 18 hrs by cup plate method; format: functional; procedure, shortened: as §1
[23] = test system: Aspergillus niger; test: Antifungal activity against Aspergillus niger at 75 ug/ml after 48 hrs by cup plate method; format: functional; procedure, shortened: as §2
[24] = test system: Candida albicans; test: Antifungal activity against Candida albicans MTCC 227 at 50 ug/ml after 48 hrs by cup plate method; format: functional; conditions: MTCC 227, 48 h, read-out: IZ; procedure, shortened: as §3
[25] = test system: Staphylococcus aureus; test: Antibacterial activity against Staphylococcus aureus at 100 ug/ml after 18 hrs by cup plate method; format: functional; conditions: read-out: DIZ; procedure, shortened: as §1
[26] = test system: Escherichia coli; test: Antibacterial activity against Escherichia coli at 75 ug/ml after 18 hrs by cup plate method; format: functional; conditions: read-out: DIZ; procedure, shortened: as §1
[27] = test system: Klebsiella pneumoniae; test: Antibacterial activity against Klebsiella pneumoniae at 10 ug/ml after 18 hrs by cup plate method; format: functional; procedure, shortened: as §1
[28] = test system: Staphylococcus aureus; test: Antibacterial activity against Staphylococcus aureus at 50 ug/ml after 18 hrs by cup plate method; format: functional; conditions: read-out: DIZ; procedure, shortened: as §1
[29] = test system: Pseudomonas aeruginosa; test: Antibacterial activity against Pseudomonas aeruginosa at 75 ug/ml after 18 hrs by cup plate method; format: functional; conditions: read-out: DIZ; procedure, shortened: as §1
[30] = test system: Staphylococcus epidermidis; test: Antibacterial activity against Staphylococcus epidermidis at 50 ug/ml after 18 hrs by cup plate method; format: functional; conditions: read-out: DIZ; procedure, shortened: as §1
[31] = test system: Klebsiella pneumoniae; test: Antibacterial activity against Klebsiella pneumoniae at 100 ug/ml after 18 hrs by cup plate method; format: functional; conditions: read-out: DIZ; procedure, shortened: as §1
[32] = test system: Aspergillus sp.; test: Antifungal activity against Aspergillus sp. at 75 ug/ml after 48 hrs by cup plate method; format: functional; procedure, shortened: as §2
[33] = test system: Mycobacterium tuberculosis; test: Antimycobacterial activity against Mycobacterium tuberculosis H37Rv after 3 to 4 weeks by broth microdilution assay; format: functional
Procedure, shortened: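 MIC by broth microdilution on compounds active in a single-concentration primary screen. Plates incubated 3–4 weeks at 37 °C in a CO₂ incubator. Wells read visually for absence of growth turbidity.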

[34] = test system: Pseudomonas aeruginosa; test: Antibacterial activity against Pseudomonas aeruginosa at 100 ug/ml after 18 hrs by cup plate method; format: functional; conditions: read-out: DIZ; procedure, shortened: as §1
[35] = test system: Staphylococcus aureus; test: Antibacterial activity against Staphylococcus aureus at 75 ug/ml after 18 hrs by cup plate method; format: functional; conditions: read-out: DIZ; procedure, shortened: as §1
[36] = test system: Aspergillus niger; test: Antifungal activity against Aspergillus niger at 25 ug/ml after 48 hrs by cup plate method; format: functional, organism-based; procedure, shortened: as §2
[37] = test system: Bacillus subtilis; test: Antibacterial activity against Bacillus subtilis at 50 ug/ml after 18 hrs by cup plate method; format: functional; procedure, shortened: as §1
[38] = test system: Escherichia coli; test: Antibacterial activity against Escherichia coli at 50 ug/ml after 18 hrs by cup plate method; format: functional; conditions: read-out: DIZ; procedure, shortened: as §1
[39] = test system: Staphylococcus epidermidis; test: Antibacterial activity against Staphylococcus epidermidis at 25 ug/ml after 18 hrs by cup plate method; format: functional; conditions: read-out: DIZ; procedure, shortened: as §1

CN1C(N2CCN(Cc3ccc([N+](=O)[O-])o3)CC2)=NS(=O)(=O)c2ccccc21
zone of inhibition at 25 µg/mL [1]: 12 mm | zone of inhibition at 75 µg/mL [2]: 17 mm | zone of inhibition at 75 µg/mL [3]: 18 mm | inhibition zone (IZ) [4]: inactive | inhibition zone (IZ) [5]: inactive | zone of inhibition at 10 µg/mL [6]: 10 mm | zone of inhibition at 100 µg/mL [7]: 24 mm | diameter of the inhibition zone (DIZ) [8]: inactive | inhibition zone (IZ) [9]: inactive | zone of inhibition at 100 µg/mL [10]: 18 mm | zone of inhibition at 25 µg/mL [11]: 10 mm | zone of inhibition at 50 µg/mL [12]: 10 mm | zone of inhibition at 25 µg/mL [13]: 12 mm | zone of inhibition at 100 µg/mL [14]: 26 mm | zone of inhibition at 100 µg/mL [15]: 23 mm | inhibition zone (IZ) [16]: inactive | zone of inhibition at 10 µg/mL [17]: 9 mm | inhibition zone (IZ) [18]: inactive | zone of inhibition at 50 µg/mL [19]: 10 mm | inhibition zone (IZ) [20]: inactive | zone of inhibition at 75 µg/mL [21]: 14 mm | diameter of the inhibition zone (DIZ) [22]: inactive | inhibition zone (IZ) [23]: inactive | zone of inhibition at 50 µg/mL [24]: 11 mm | zone of inhibition at 100 µg/mL [25]: 17 mm | zone of inhibition at 75 µg/mL [26]: 29 mm | diameter of the inhibition zone (DIZ) [27]: inactive | zone of inhibition at 50 µg/mL [28]: 14 mm | zone of inhibition at 75 µg/mL [29]: 17 mm | zone of inhibition at 50 µg/mL [30]: 15 mm | zone of inhibition at 100 µg/mL [31]: 19 mm | inhibition zone (IZ) [32]: inactive | MIC [33]: 8 µg/mL (≈ 19.7 µM) | zone of inhibition at 100 µg/mL [34]: 17 mm | zone of inhibition at 75 µg/mL [35]: 17 mm | inhibition zone (IZ) [36]: inactive | diameter of the inhibition zone (DIZ) [37]: inactive | zone of inhibition at 50 µg/mL [38]: 15 mm | zone of inhibition at 25 µg/mL [39]: 13 mm
